Published values gathered from unrelated publications.
Each line is one published result; the experiments were not run side by side.
Target: NAD-dependent protein deacetylase sirtuin-1 (SIRT1, Homo sapiens, UniProt Q96EB6)
Effect on: enzyme activity
Mode: inhibitor
Sequence (Q96EB6 193-741, as in one of the studies): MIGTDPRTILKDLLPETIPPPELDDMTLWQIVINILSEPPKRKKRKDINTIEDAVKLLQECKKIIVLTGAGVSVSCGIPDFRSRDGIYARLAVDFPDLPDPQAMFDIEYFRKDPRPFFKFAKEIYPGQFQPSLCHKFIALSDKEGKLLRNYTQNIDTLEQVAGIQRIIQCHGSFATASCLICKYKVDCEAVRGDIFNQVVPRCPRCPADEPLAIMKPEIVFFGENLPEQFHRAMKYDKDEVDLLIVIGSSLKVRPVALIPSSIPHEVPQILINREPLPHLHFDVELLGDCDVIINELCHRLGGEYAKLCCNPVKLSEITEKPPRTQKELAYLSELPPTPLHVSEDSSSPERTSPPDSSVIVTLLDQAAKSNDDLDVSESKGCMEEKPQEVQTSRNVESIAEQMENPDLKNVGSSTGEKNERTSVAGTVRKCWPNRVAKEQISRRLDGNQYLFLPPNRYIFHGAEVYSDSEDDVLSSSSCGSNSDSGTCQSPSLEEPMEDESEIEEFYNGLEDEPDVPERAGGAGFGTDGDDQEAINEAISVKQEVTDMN

CCCCCC1CC(=O)c2ccc(F)cc2O1 (stereo not shown) — inhibition (fluorescence; 200 µM): 3.8%
NC(=O)CCNC(=S)NCCCC[C@H](NS(=O)(=O)c1cccc(F)c1)C(=O)N[C@@H](Cc1c[nH]c2ccccc12)C(=O)NC1CCC1 — inhibition (10 µM): 3%
CC(=S)NCCCC[C@H](NC(=O)OCc1ccccc1)C(=O)N[C@@H](Cc1c[nH]c2ccccc12)C(=O)N[C@@H](CCC(=O)O)C(N)=O — inhibition (1 µM): 83%
CCCCC[C@@H]1CC(=O)c2cc(Cl)cc(Br)c2O1 — inhibition (fluorescence; 200 µM): 5.3%
O=C(NC1CCC1)[C@H](Cc1c[nH]c2ccccc12)NC(=O)[C@H](CCCCNC(=S)NCCc1nnn[nH]1)NS(=O)(=O)c1cccc(F)c1 — inhibition (10 µM): 17%
CCCCCC1C=Cc2cc(Cl)cc(Br)c2O1 (stereo not shown) — inhibition (fluorescence; 200 µM): 7.1%
Cc1ccc(C(=O)Nc2ccc(S(=O)(=O)O)c3cc(S(=O)(=O)O)cc(S(=O)(=O)O)c23)cc1NC(=O)c1cccc(NC(=O)Nc2cccc(C(=O)Nc3cc(C(=O)Nc4ccc(S(=O)(=O)O)c5cc(S(=O)(=O)O)cc(S(=O)(=O)O)c45)ccc3C)c2)c1 — inhibition (10 µM): 74%
Ic1cccc2cnccc12 — inhibition (10 µM): 2%
O=C(NC1CCC1)[C@H](Cc1c[nH]c2ccccc12)NC(=O)[C@H](CCCCNC(=S)NCc1n[nH]c(=S)o1)NS(=O)(=O)c1cccc(F)c1 — inhibition (30 µM): 37%
CCCCCCCCCCCCNC(=S)NCCCC[C@H](NC(=O)OCc1ccccc1)C(=O)N[C@@H](Cc1c[nH]c2ccccc12)C(=O)N[C@@H](CCCNC(=N)N)C(N)=O — inhibition (1 µM): 52%
